Active and inactive are the calls of the source. Unless noted, the rule behind the calls is not given here.
Key:
[1] = Cytotoxicity against mouse T lymphocytes after 48 hrs by CCK-8 assay; conditions: t-cell
Summary of the method: (§1)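 Splenocyte toxicity run without ConA or LPS at 5 × 10⁶ cells/200 μL/well. Cultured 48 h at 37 °C, 5% CO₂ with CCK-8 during the final 4 h; A450 read against a 600 nm reference. Viability (%) = compound OD450 / […] OD450 × 100.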

[2] = Cytotoxicity against mouse B lymphocytes after 48 hrs by CCK-8 assay; conditions: b-cell; summary of the method: as §1
T-cell = assay: Inhibition of ConA-induced mouse T lymphocytes proliferation after 48 hrs by CCK-8 assay; format: functional
Summary of the method: (§2)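 Murine splenocytes, 2.5 × 10⁶ per well, co-treated with compounds at various concentrations plus ConA (5 μg/mL, T-cell stimulus) or LPS (B-cell stimulus). Cultured 48 h at 37 °C, 5% CO₂; CCK-8 added for the last 4 h, A450 read against a 600 nm reference. Triplicate means; change expressed relative to the stimulated positive control. >10% inhibition counted as active.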

B-cell = assay: Inhibition of LPS-induced mouse B lymphocytes proliferation after 48 hrs by CCK-8 assay; format: functional; summary of the method: as §2
MCF7 [3] = assay: Cytotoxicity against human MCF7 cells after 48 hrs by MTS assay; format: functional, cell-based; conditions: MCF7, 48 h
Summary of the method: (§3)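 Cells grown in DMEM or RPMI-1640 with 10% FBS at 37 °C under 5% CO₂. Adherent cells plated 12 h before dosing; suspension cells plated at dosing, initial density 1 × 10⁵ cells/mL. MTS (5 mg/mL stock) added for 4 h at 37 °C, then SDS lysis and OD at 595 nm. IC50 by Reed–Muench.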

SW480 = assay: Cytotoxicity against human SW480 cells after 48 hrs by MTS assay; format: functional, cell-based; conditions: SW480, 48 h; summary of the method: as §3
A549 [4] = assay: Cytotoxicity against human A549 cells after 48 hrs by MTS assay; format: functional, cell-based; conditions: A549, 48 h; summary of the method: as §3
SMMC-7721 [5] = assay: Cytotoxicity against human SMMC7721 cells after 48 hrs by MTS assay; format: functional, cell-based; conditions: SMMC-7721, 48 h; summary of the method: as §3
HL-60 = assay: Cytotoxicity against human HL60 cells after 48 hrs by MTS assay; format: functional, cell-based; conditions: HL-60, 48 h; summary of the method: as §3
MCF7 [6] = assay: Selectivity index, ratio of IC50 for human BEAS2B cells to IC50 for human MCF7 cells; format: functional
Summary of the method: (§4)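 Ratio of the Beas-2B IC50 to the IC50 for each cancer line. Both IC50s come from the 48 h MTS viability assay with Reed–Muench calculation.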

[7] = Selectivity index, ratio of IC50 for human BEAS2B cells to IC50 for human SW480 cells; format: functional; summary of the method: as §4
[8] = Selectivity index, ratio of IC50 for human BEAS2B cells to IC50 for human HL60 cells; format: functional; summary of the method: as §4
SMMC-7721 [9] = assay: Selectivity index, ratio of IC50 for human BEAS2B cells to IC50 for human SMMC7721 cells; format: functional; summary of the method: as §4
A549 [10] = assay: Selectivity index, ratio of IC50 for human BEAS2B cells to IC50 for human A549 cells; format: functional; summary of the method: as §4
[11] = Cytotoxicity against human BEAS2B cells after 48 hrs by MTS assay; format: cell-based; conditions: beas-2b; summary of the method: as §3

COC(=O)/C=C(C)\C=C\[C@@]1(O)C(C)=CC(=O)CC1(C)C
Activity [1]: Non-toxic | Activity [2]: Non-toxic | inhibition (T-cell): inactive | inhibition (B-cell): inactive | IC50 (MCF7 [3]): > 10 µM | IC50 (SW480): > 10 µM | IC50 (A549 [4]): > 10 µM | IC50 (SMMC-7721 [5]): > 10 µM | IC50 (HL-60): > 10 µM

C[C@@H](O)/C=C/[C@@]1(O)C(C)(C)C[C@H](O)[C@@H](O)[C@@]1(C)O [WILSONOL H]
IC50 (MCF7 [3]): > 10 µM | IC50 (SW480): > 10 µM | IC50 (A549 [4]): > 10 µM | IC50 (SMMC-7721 [5]): > 10 µM | IC50 (HL-60): > 10 µM

C[C@@H](O)/C=C/[C@H]1[C@H](CO)C[C@H](O)CC1(C)C
Activity [1]: Non-toxic | Activity [2]: Non-toxic | IC50 (MCF7 [3]): > 10 µM | IC50 (SW480): > 10 µM | IC50 (A549 [4]): > 10 µM | IC50 (SMMC-7721 [5]): > 10 µM | IC50 (HL-60): > 10 µM

C[C@H](O)CCC1=C(CO)C[C@@H](O)CC1(C)C
Activity [1]: Non-toxic | Activity [2]: Non-toxic | inhibition (T-cell): Active | inhibition (B-cell): Active | IC50 (MCF7 [3]): > 10 µM | IC50 (SW480): > 10 µM | IC50 (A549 [4]): > 10 µM | IC50 (SMMC-7721 [5]): > 10 µM | IC50 (HL-60): > 10 µM

C[C@@H]1C[C@H](O)CC(C)(C)[C@]1(O)CC[C@@H](C)O [WILSONOL F]
Activity [1]: Non-toxic | Activity [2]: Non-toxic | IC50 (MCF7 [3]): > 10 µM | IC50 (SW480): > 10 µM | IC50 (A549 [4]): > 10 µM | IC50 (SMMC-7721 [5]): > 10 µM | IC50 (HL-60): > 10 µM

C[C@@H]1[C@H](O)[C@@H](O)CC(C)(C)[C@H]1/C=C/[C@H](C)O
Activity [1]: Non-toxic | Activity [2]: Non-toxic | IC50 (MCF7 [3]): > 10 µM | IC50 (SW480): > 10 µM | IC50 (A549 [4]): > 10 µM | IC50 (SMMC-7721 [5]): > 10 µM | IC50 (HL-60): > 10 µM

CC1=C(CC[C@@H](C)O)C(C)(C)C[C@H](O)[C@@H]1O
Activity [1]: Non-toxic | Activity [2]: Non-toxic | inhibition (B-cell): Active | IC50 (MCF7 [3]): > 10 µM | IC50 (SW480): > 10 µM | IC50 (A549 [4]): > 10 µM | IC50 (SMMC-7721 [5]): > 10 µM | IC50 (HL-60): > 10 µM

C[C@@H](O)/C=C/[C@H]1C(CO)=CC(=O)CC1(C)C
IC50 (MCF7 [3]): > 10 µM | IC50 (SW480): > 10 µM | IC50 (A549 [4]): > 10 µM | IC50 (SMMC-7721 [5]): > 10 µM | IC50 (HL-60): > 10 µM

C[C@@H](O)/C=C/[C@@]1(O)[C@@H](C)C[C@H](O)CC1(C)C
Activity [1]: Non-toxic | Activity [2]: Non-toxic | inhibition (T-cell): Active | inhibition (B-cell): Active | IC50 (MCF7 [3]): > 10 µM | IC50 (SW480): > 10 µM | IC50 (A549 [4]): > 10 µM | IC50 (SMMC-7721 [5]): > 10 µM | IC50 (HL-60): > 10 µM

C[C@@H](O)/C=C/[C@@H]1C(C)(C)[C@H](O)C[C@@H](O)[C@]1(C)O
IC50 (MCF7 [3]): > 10 µM | IC50 (SW480): > 10 µM | IC50 (A549 [4]): > 10 µM | IC50 (SMMC-7721 [5]): > 10 µM | IC50 (HL-60): > 10 µM

CC1=C(CC[C@H](C)O)C(C)(C)C[C@H](O[C@@H]2O[C@H](CO)[C@@H](O)[C@H](O)[C@H]2O)C1
Activity [1]: Non-toxic | Activity [2]: Non-toxic | Ratio IC50 (MCF7 [6]): >16 | Ratio IC50 [7]: >16 | Ratio IC50 [8]: >16 | Ratio IC50 (SMMC-7721 [9]): >16 | Ratio IC50 (A549 [10]): >16 | IC50 (MCF7 [3]): 3.4 µM | IC50 (SW480): 12 µM | Activity [11]: Non-toxic | IC50 (A549 [4]): 2.5 µM | IC50 (SMMC-7721 [5]): 3.1 µM | IC50 (HL-60): 5 µM

CC(O)/C=C/[C@H]1[C@H](C)[C@H](O)[C@@H](O)CC1(C)C (mixture of isomers) [WILSONOL E]
IC50 (MCF7 [3]): > 10 µM | IC50 (SW480): > 10 µM | IC50 (A549 [4]): > 10 µM | IC50 (SMMC-7721 [5]): > 10 µM | IC50 (HL-60): > 10 µM

CC(=O)/C=C/[C@@]1(O)[C@H](C)[C@H](O)[C@@H](O)CC1(C)C [WILSONOL C]
Activity [1]: Non-toxic | Activity [2]: Non-toxic | IC50 (MCF7 [3]): > 10 µM | IC50 (SW480): > 10 µM | IC50 (A549 [4]): > 10 µM | IC50 (SMMC-7721 [5]): > 10 µM | IC50 (HL-60): > 10 µM

C[C@H](O)/C=C/[C@@]1(O)[C@H](C)[C@H](O)[C@@H](O)CC1(C)C [WILSONOL A]
Activity [1]: Non-toxic | Activity [2]: Non-toxic | inhibition (T-cell): Active | IC50 (MCF7 [3]): > 10 µM | IC50 (SW480): > 10 µM | IC50 (A549 [4]): > 10 µM | IC50 (SMMC-7721 [5]): > 10 µM | IC50 (HL-60): > 10 µM

CC(=O)/C=C/[C@@]1(O)[C@H](C)[C@H](O[C@@H]2O[C@H](CO)[C@@H](O)[C@H](O)[C@H]2O)[C@@H](O)CC1(C)C
Activity [1]: Non-toxic | Activity [2]: Non-toxic | IC50 (MCF7 [3]): > 10 µM | IC50 (SW480): > 10 µM | IC50 (A549 [4]): > 10 µM | IC50 (SMMC-7721 [5]): > 10 µM | IC50 (HL-60): > 10 µM

C[C@@H]1[C@H](O)[C@@H](O)CC(C)(C)[C@@]1(O)/C=C/[C@@H](C)O [WILSONOL B]
Activity [1]: Non-toxic | Activity [2]: Non-toxic | inhibition (T-cell): Active | IC50 (MCF7 [3]): > 10 µM | IC50 (SW480): > 10 µM | IC50 (A549 [4]): > 10 µM | IC50 (SMMC-7721 [5]): > 10 µM | IC50 (HL-60): > 10 µM

Reference: ChEMBL document CHEMBL2407050, “Wilsonols A-L, megastigmane sesquiterpenoids from the leaves of Cinnamomum wilsonii” (J Nat Prod, 2013)
